Screening results: PubChem BioAssay, Sanford-Burnham Center for Chemical Genomics
This is a sample that favours compounds with a hit; in the whole collection about 3% have one here.
SENP8 block-1 – blocks the human protease SENP8. purified SENP8, Z-RLRGG-aminoluciferin cleavage, luminescence. inhibition, % at 10 µM. 330,000 compounds, 1.2% hits. AID 2540; in the data active means inhibition above about 50%
SENP8 block-2 – blocks human SENP8 cleavage of Nedd8 substrate. AID 602440. inhibition, % at 20 µM. Q96LD8. recombinant SENP8, Nedd8 substrate fluorescence. 360,000 compounds, 0.64% hits; in the data active means inhibition mostly above about 40%, no sharp cut-off; inactive means mostly below about 27%
UBC13 polyUb – inhibitors of human UBC13 polyubiquitin chain formation. P61088. TR-FRET. 330,000 compounds, 0.47% hits. inhibition, % at 20 µM. AID 485273; in the data active means inhibition above about 45%, passing the limit was not always enough
Apaf-1 inh – inhibitors of human Apaf-1 apoptosome; O14727; reconstituted apoptosome caspase-3 activity, DEVD-Rh110 fluorescence; inhibition, % at 20 µM; 330,000 compounds, 0.71% hits; AID 489030; active means inhibition of at least 40% at 20 µM;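 further: plate controls were DMSO wells for no effect and DEVD-CHO caspase inhibitor wells for full effect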
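Material: reconstituted apoptosome with Apaf-1, cytochrome c, caspase-9, procaspase-3, dATP; medium: pH 7.5 Hepes buffer with CHAPS, BSA, DTT; also added: cytochrome c and DEVD-Rh110 substrate; timing: 30 min plus 50 min, RT; signal: Rh110 fluorescence intensity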
SENP6 inh – inhibitors of human SENP6 protease; Q9GZR1; Recombinant SENP6 catalytic domain, aminoluciferin luminescence; inhibition, % at 10 µM; 330,000 compounds, 1.8% hits; AID 2599;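 active means inhibition above about 50% at the single tested dose, limit read from the data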;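 further: plate controls were DMSO wells with enzyme for no effect and DMSO wells lacking enzyme for full effect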
Target sequence (Q9GZR1 628-1112 limits assumed): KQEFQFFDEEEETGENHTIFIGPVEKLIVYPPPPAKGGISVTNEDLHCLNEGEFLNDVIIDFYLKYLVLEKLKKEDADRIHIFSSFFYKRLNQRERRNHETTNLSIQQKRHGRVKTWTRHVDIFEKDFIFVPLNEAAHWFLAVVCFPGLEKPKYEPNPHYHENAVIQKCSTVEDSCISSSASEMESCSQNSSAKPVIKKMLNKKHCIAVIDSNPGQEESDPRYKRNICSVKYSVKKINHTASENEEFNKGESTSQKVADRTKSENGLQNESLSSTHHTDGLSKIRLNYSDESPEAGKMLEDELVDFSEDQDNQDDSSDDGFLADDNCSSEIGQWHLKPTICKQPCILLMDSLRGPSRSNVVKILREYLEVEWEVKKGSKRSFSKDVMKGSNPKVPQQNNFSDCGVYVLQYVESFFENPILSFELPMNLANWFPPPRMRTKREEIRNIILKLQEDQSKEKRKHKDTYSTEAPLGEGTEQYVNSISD
SENP7 block – inhibitors of human SENP7 protease. Q9BQF6. recombinant SENP7, Z-RLRGG-aminoluciferin luminescence, 40 min. inhibition, % at 5 µM. 330,000 compounds, 1.5% hits;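 active means inhibition above about 50% at the single test dose, limit read from the data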;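 further: plate controls were DMSO with enzyme for no effect and no enzyme buffer wells for full effect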
SENP8 confirm – human SENP8 inhibition, confirmed; shares compounds with SENP7 block; AID 488912; 6,200 compounds, 40% hits; inhibition, % at 12.5 µM; Recombinant SENP8, Z-RLRGG-aminoluciferin luminescence, 60 min;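 active means mean inhibition across replicates above about 50%, limit read from the data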
SENP6 conf – confirmation of human SENP6 protease inhibitors; 6,200 compounds, 58% hits; shares compounds with SENP7 block; recombinant SENP6, Z-RLRGG-aminoluciferin luminescence; AID 488915; inhibition, % at 12.5 µM
SENP7 conf – human SENP7 inhibition, confirmed. shares compounds with SENP7 block. recombinant SENP7, Z-RLRGG-aminoluciferin luminescence, 40 min. 6,200 compounds, 69% hits. inhibition, % at 12.5 µM
Casp3 select – selectivity test for SENP inhibitors: human caspase-3 inhibition; 6,200 compounds, 60% hits; purified caspase-3, Z-DEVD-aminoluciferin luminescence, 60 min; inhibition, % at 12.5 µM; shares compounds with SENP7 block;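 active means mean inhibition above about 50%, limit read from the data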;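 further: plate controls were enzyme with DMSO for no effect and wells without caspase-3 for full effect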
Luc interf – luminescence interference (SENP counter-screen). shares compounds with SENP7 block. Pre-incubated SENP8/Z-RLRGG-aminoluciferin, luciferase luminescence interference. inhibition, % at 12.5 µM. 6,200 compounds, 39% hits;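 active means mean inhibition above about 50% when retested at one dose, limit read from the data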;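 further: plate controls were DMSO wells with completed reaction for no effect and substrate without enzyme for full effect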
* hit, by the source's call.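 How the source made its calls, unless noted: active means mean inhibition above about 50% in the one-dose retest (limit read from the data); inactive means the rest.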

Screening COc1ccccc1/C=C/C(=O)Nc1cccnc1 returned SENP8 block-1 9, SENP8 block-2 -16, UBC13 polyUb -7, Apaf-1 inh 6, SENP6 inh 23 and SENP7 block 6.
`C/C(CC(C)C)=N\NS(=O)(=O)c1ccc(C)c([N+](=O)[O-])c1` gave SENP8 block-1 4, SENP8 block-2 27, UBC13 polyUb -2, Apaf-1 inh -17, SENP6 inh 85*, SENP7 block 3, SENP8 confirm -10, SENP6 conf -10, SENP7 conf -6, Casp3 select 4 and Luc interf 0.
Screening CCOc1ccc2nc(NC(=O)c3ccoc3C)sc2c1 returned SENP8 block-1 98*, SENP8 block-2 -158, UBC13 polyUb 16, Apaf-1 inh 13, SENP6 inh 96*, SENP7 block 100*, SENP8 confirm 99*, SENP6 conf 100*, SENP7 conf 103*, Casp3 select 99* and Luc interf 81*.
For O=C(c1cccs1)c1coc2ccc(O)cc12 the results were SENP8 block-1 21, SENP8 block-2 24, UBC13 polyUb 16, Apaf-1 inh 11, SENP6 inh 54*, SENP7 block 28, SENP8 confirm 41, SENP6 conf 48, SENP7 conf 77*, Casp3 select 49 and Luc interf 32.
Screening Oc1ccc(Cl)cc1N=Nc1ccccc1 returned SENP8 block-1 43, SENP8 block-2 4, UBC13 polyUb -9, Apaf-1 inh 6, SENP6 inh 73*, SENP7 block 67*, SENP8 confirm -6, SENP6 conf 27, SENP7 conf 80*, Casp3 select 23 and Luc interf 7.
CCC[C@H]1CN(Cc2ccccc2)C(=O)[C@@H]1CC(=O)NC was read as SENP8 block-2 -21.
For Cc1cccc(NC(=O)c2nc[nH]c2C(=O)NC[C@H](C)O)c1 the results were SENP8 block-2 -1.
O=C(c1ccc(S(=O)(=O)N2CCCC2)cc1)N(c1ccccc1)C1C=CS(=O)(=O)C1 (stereo not given) was read as SENP8 block-1 0, SENP8 block-2 3, UBC13 polyUb -15, Apaf-1 inh -56, SENP6 inh 63*, SENP7 block 2, SENP8 confirm 6, SENP6 conf 6, SENP7 conf 5, Casp3 select 0 and Luc interf 2.
Screening COCCN1C(=O)CCC1(C)C(=O)Nc1ccc2c(c1)OCCO2 (stereo not given) returned SENP8 block-2 22.
CC(=O)Nc1cc(-c2ccc(N3CCN(C)CC3)cc2)cn2c(-c3ccc(S(C)(=O)=O)cc3)cnc12 was read as SENP8 block-2 -210.
Screening COc1cccc(CNC(=O)c2cc3c(c(-c4cccc(-c5cccc(C#N)c5)c4)n2)[C@H](CCO)N(S(=O)C(C)(C)C)C3)c1 (stereo not given in full) returned SENP8 block-2 16.
For CCOC(=O)c1ccc(NC(=O)c2cc3ccccc3o2)cc1 the results were SENP8 block-1 45, SENP8 block-2 -10, UBC13 polyUb 4, Apaf-1 inh 10, SENP6 inh 60*, SENP7 block 52*, SENP8 confirm 32, SENP6 conf 53*, SENP7 conf 60*, Casp3 select 43 and Luc interf 42.
